Screens deposited in PubChem BioAssay by several laboratories.
OX1R antag-1 = human HCRTR1 antagonism | O43613 | CHO/OX1R cells, Fluo-8 calcium fluorescence, orexin A | inhibition, % at 5 µM | 330,000 compounds, 0.43% hits | AID 434989;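 active means inhibition above its plate's threshold, mean inhibition of all tested compounds on the plate plus 3 SD, cut at about 37% in these data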;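 further: 0% = orexin A challenge wells and 100% = SB-334867-A antagonist wells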
Target sequence (O43613 whole entry, looked up): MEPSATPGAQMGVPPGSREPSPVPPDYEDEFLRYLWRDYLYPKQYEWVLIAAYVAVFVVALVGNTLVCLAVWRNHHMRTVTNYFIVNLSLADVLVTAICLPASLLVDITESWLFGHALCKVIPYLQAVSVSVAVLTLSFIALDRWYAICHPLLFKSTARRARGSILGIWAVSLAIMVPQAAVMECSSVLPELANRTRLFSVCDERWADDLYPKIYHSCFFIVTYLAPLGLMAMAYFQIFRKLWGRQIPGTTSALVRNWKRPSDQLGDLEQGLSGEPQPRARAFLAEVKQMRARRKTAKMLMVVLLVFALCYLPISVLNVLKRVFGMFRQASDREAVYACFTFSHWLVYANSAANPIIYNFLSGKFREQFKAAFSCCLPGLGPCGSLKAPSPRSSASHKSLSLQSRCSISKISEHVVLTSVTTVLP
CHO parental Ca = signal in parental CHO cells, OX1R antagonist counter-screen; inhibition, % at 5.6 µM; AID 463079; 330,000 compounds, 0.63% hits; parental CHO-K1, ATP-induced calcium, Fluo-8 fluorescence;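 active means inhibition above that plate's mean sample inhibition plus 3 SD, cut at about 26% in these data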;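 further: 0% = ATP-challenged DMSO wells and 100% = DMSO wells without ATP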
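Material: Parental CHO cells | Reagent: ATP | Compound dosing: Single nominal dose of 5.6 µM per compound | Detection: Intracellular calcium via Fluo-8 no-wash fluorescent dye | Read-out: % inhibition of ATP-induced calcium mobilization | Benchmarks: Low control ATP plus DMSO, high control DMSO only | Replicates: Singlicate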
NTR1 agonist = agonists of human neurotensin receptor NTR1 | AID 493036 | NTR1-U2OS beta-arrestin-GFP spot imaging, agonist mode | P30989 | activation, % at 20 µM | 330,000 compounds, 0.17% hits;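 active means activation at or above 40% of the spot to cytoplasm intensity ratio, with at least 20 cells analyzed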;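 further: 0% = DMSO without peptide and 100% = 100 nM NTR1 peptide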
TAAR1 antagonist = antagonists of human TAAR1. Q96RJ0. CHO RD-HGA16 TAAR1, Fluo-8 calcium fluorescence, antagonist. inhibition, % at 3 µM. 360,000 compounds, 1.5% hits. AID 624466;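 active means inhibition above a per-plate cutoff, the mean inhibition of test compounds on that plate plus 3 SD, cut at about 49% in these data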;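 further: 0% = DMSO plus EC80 beta-PEA response and 100% = DMSO alone without agonist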
Target sequence (Q96RJ0 whole entry, looked up): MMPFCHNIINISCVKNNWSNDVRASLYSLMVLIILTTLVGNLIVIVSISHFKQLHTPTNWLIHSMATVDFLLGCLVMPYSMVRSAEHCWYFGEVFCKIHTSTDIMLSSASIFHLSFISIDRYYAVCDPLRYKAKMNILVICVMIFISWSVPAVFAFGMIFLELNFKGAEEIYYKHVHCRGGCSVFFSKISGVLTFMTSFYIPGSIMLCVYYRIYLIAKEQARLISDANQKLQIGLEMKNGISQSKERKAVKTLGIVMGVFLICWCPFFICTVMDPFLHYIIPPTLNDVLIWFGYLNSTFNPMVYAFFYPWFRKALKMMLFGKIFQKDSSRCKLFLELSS
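Test system: CHO RD-HGA16 cells bearing hTAAR1 | Reagent: β-PEA, EC80 | Compound dosing: 3 µM, single point | Schedule: Dye loading 75 min at 37 °C, then 30 min room temperature | Signal: Calcium fluorescence with Fluo-8 | Evaluation: Percent inhibition of PEA-evoked calcium signal, max/basal emission ratio | Control set: DMSO-only wells and EC80 β-PEA-stimulated wells | Repeats: Singlicate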
TAAR1 ag = agonists of human TAAR1. Q96RJ0. CHO RD-HGA16 TAAR1, Fluo-8 calcium fluorescence; vehicle wells 0%, saturating PEA agonist 100%. activation, % at 3 µM. 360,000 compounds, 0.99% hits. AID 624467;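 active means activation above the mean activation of all test compounds in the run plus 3 SD, cut at about 38% in these data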
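Test system: RD-HGA16 (CHO) cells co-expressing Gα16 and hTAAR1 / Benchmarks: DMSO vehicle as 0%, PEA at EC100 as 100% / Repeats: no replicates (n 1) / Measure: % activation from peak over basal fluorescence ratio, DMSO-to-PEA scaled / Timing: 17-24 h plating, Fluo-8 75 min 37 °C, 30 min RT / Technique: kinetic Fluo-8 calcium fluorescence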
OX1R antag-2 = OX1R (human) antagonism. OX1R-expressing cells, FRET antagonist read-out. inhibition, % at 6.6 µM. AID 485270. 330,000 compounds, 1.8% hits; in the data active means inhibition mostly above about 38%, no sharp cut-off; inactive means mostly below about 40%;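 further: 0% = agonist challenge alone and 100% = reference antagonist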
Active calls of the source: *; nt = no result given. Most compounds without a hit are left out; they make up all but 4% or so of the library.

SMILES | OX1R antag-1 | CHO parental Ca | NTR1 agonist | TAAR1 antagonist | TAAR1 ag | OX1R antag-2
O=C(N1CCOCC1)C1(c2ccc(Cl)cc2)CCCC1 | -20.1 | -8.6 | 0.1 | -6.8 | 12.6 | 0.9
CCCCSc1ccc2nc(-c3ccc(C#N)cc3)cn2c1 | -34.4 | 1.0 | 7.0 | 50.5* | 19.4 | 22.2
O=C(Nc1ccccc1)Nc1ccc(Br)c(Cl)c1 | 12.6 | 28.8* | 17.9 | 39.6 | 23.3 | 54.7
CC1Sc2ccc(S(=O)(=O)N3CCC(C(=O)Nc4ccc(Cl)cc4)CC3)cc2NC1=O (stereo not given) | 21.8 | 53.7* | 5.5 | 43.8 | 4.0 | 13.8
NS(=O)(=O)c1ccc(NC(=O)Nc2ccc(Cl)cc2)cc1 | 0.1 | 7.3 | 0.2 | 38.5 | 40.7* | 4.7
COc1ccccc1N1CCN(C(=O)c2cn(Cc3ccccc3)nc2-c2cccnc2)CC1 | -31.4 | -32.3 | 3.0 | 19.2 | 46.8* | -3.4
Cc1ccc2nc(N(CCCN(C)C)C(=O)c3ccc4c(c3)CCCC4)sc2c1 | -4.2 | 0.5 | 16.1 | 20.2 | 38.0* | -1.2
CC(C)(C)S(=O)N1Cc2cc(C(=O)NCC(F)(F)F)nc(-c3cccc(-c4cccc(F)c4)c3)c2[C@@H]1CCO (stereo not given in full) | nt | nt | nt | 50.8* | 14.7 | nt
CSc1nnc(N2C(=O)C(O)=C(C(=O)c3ccco3)C2c2cccc(Cl)c2)s1 (stereo not given) | 49.2* | 33.1* | nt | -2.0 | 0.8 | 3.0
COc1ccc(NC(=O)C(c2ccc(C#N)cc2)n2c(=O)c(-c3ccco3)nc3ccccc32)cc1 (stereo not given) | nt | nt | nt | 8.1 | -0.1 | nt
CCC1(C)CC(C#N)(C#N)C(=O)NC1=O (stereo not given) | nt | nt | nt | -9.0 | 0.2 | nt
CCOc1cc(C(=S)N2CCOCC2)ccc1OS(=O)(=O)c1ccc(C)cc1 | -27.0 | -7.4 | -0.2 | -10.3 | 1.4 | 21.4
O=C(CSc1nc2ccccc2[nH]1)NC1CCCc2ccccc21 (stereo not given) | -1.7 | -22.2 | 0.3 | 32.7 | 6.0 | 52.0
CCOC(=O)N[C@H](C(=O)N1CCC[C@H]1C(=O)NC1CCCC1)c1ccccc1 | nt | nt | nt | -18.8 | 1.3 | nt
COc1cccc(NC(=O)Cn2c3ccccc3c3nc4n(c(=O)c32)CCCS4)c1 | 0.0 | -31.2 | 0.8 | -7.8 | 0.5 | 36.8*
COc1ccc(CN2C[C@@]3(O)CC[C@@H](O)[C@@H](OC)[C@@H]3[C@@]2(C)[C@H](O)CC=C(C)C)cc1 | nt | nt | nt | 6.7 | -0.2 | nt
CN1OC[C@@H]2CN(C(=S)NCCc3ccccc3)[C@H](c3ccccc3Br)C[C@@H]21 | nt | nt | nt | -4.6 | 5.6 | nt
Cc1nn(Cc2ccccc2)c(C)c1CNC(=O)CN=C1NS(=O)(=O)c2ccccc21 | nt | nt | 0.9 | -2.7 | 1.0 | nt
O=C(NCN1CCOCC1)c1cnccn1 | 3.2 | -6.3 | -0.2 | -9.4 | 0.7 | 19.7
Cc1cc(C)cc(NC(=O)C2CCCCN2S(=O)(=O)c2ccccc2)c1 (stereo not given) | nt | nt | nt | -7.7 | -2.4 | nt
CCN(CC)c1ccc(/C=N/NC(=O)c2cccc(S(=O)(=O)Nc3ccccc3OC)c2)c(O)c1 | 24.8 | -10.4 | 3.6 | 10.9 | 3.9 | 78.8*
CN(CC(=O)Nc1cccc(F)c1)C(=O)c1ccccc1OCC(=O)Nc1cccc(C(F)(F)F)c1 | -2.2 | -20.3 | 8.9 | 82.2* | 18.8 | 17.4
O=C(COc1ccccc1/C=C1\SC(=O)NC1=O)Nc1ccccc1 | -10.9 | -11.8 | -1.1 | 6.6 | 7.8 | 59.3*
Cc1ccc(C(C)C)c(OCCn2c(=O)oc3ccccc32)c1 | -1.1 | 6.1 | 5.2 | 72.2* | 12.8 | 23.3
O=c1c2ccccc2sn1-c1ccccc1F | nt | nt | nt | 13.4 | 23.9 | nt
SMILES | OX1R antag-1 | CHO parental Ca | NTR1 agonist | TAAR1 antagonist | TAAR1 ag | OX1R antag-2
C(=N\NC1=Nc2cccc3cccc1c23)/c1cccnc1 | 10.6 | -10.3 | 3.1 | 25.3 | 7.2 | 72.4*
C=CC[C@]1(c2ccccc2)C(=O)N2C[C@H]3CON(C)[C@H]3C[C@H]2c2ccccc21 | nt | nt | nt | -9.5 | 0.7 | nt
O=C(Nc1ccc(Cl)c(Cl)c1)Nc1ccc(Br)cc1F | 31.8 | 35.5* | 20.9 | -19.6 | 16.0 | 49.8
CN(C)S(=O)(=O)c1cccc(NC(=O)Cc2ccc(-c3ccccc3)cc2)c1 | 4.7 | 7.4 | 6.5 | 10.4 | 7.1 | 21.2
N=c1c(C(=O)NCC2CCCO2)cc2c(=O)n3ccccc3nc2n1Cc1ccco1 (stereo not given) | -10.3 | -10.0 | 2.0 | 3.6 | -0.3 | 57.1*
COc1c(OC(C)=O)c(=O)n2c3ccccc3c3ccnc1c32 | -14.0 | -11.8 | 8.8 | 1.4 | 0.7 | 51.9*
Cc1ccc(-n2ccnc(SCC(=O)NCCc3ccccc3)c2=O)cc1F | -4.6 | -16.8 | -0.9 | -36.9 | 37.5* | 17.4
O=c1c2cc(C(F)(F)F)ccc2sn1-c1ccccc1 | nt | nt | nt | 25.2 | 35.7 | nt
COC(=O)c1ccccc1S(=O)(=O)N(Cc1ccco1)Cc1cc2cc(OC)ccc2[nH]c1=O | 3.7 | -38.2 | 1.3 | -4.2 | 8.3 | 41.2*
COc1ccc(S(=O)(=O)N2CCCCCC2)cc1NC(=O)Cc1n[nH]c(=O)c2ccccc12 | nt | nt | 1.5 | 7.5 | 3.9 | nt
Cc1cccc(C=Nc2ccc3c4c(cccc24)CC3)c1O | 54.0* | 38.9* | -2.5 | -0.4 | 7.3 | 17.3
CC1(C)CCN2CCC(C)(C)c3c(O)ccc1c32 | 40.5* | 38.4* | -2.9 | 17.4 | 23.6 | 14.4
Cc1cccc(S(=O)(=O)N2CCC[C@H]2C(=O)N2CCC[C@@H]2C(=O)NCc2ccccc2)c1 | nt | nt | nt | -8.1 | 2.4 | nt
COC(=O)C1=C(C)N(C)C(=NCc2ccccc2)NC1c1ccccc1 (stereo not given) | nt | nt | nt | -2.7 | 0.0 | nt
CC(=O)Nc1cccc(C(=O)/C=C/c2ccc(/C=C/C(=O)c3cccc(NC(C)=O)c3)cc2)c1 | -37.8 | -24.0 | 11.1 | 29.2 | 7.7 | 16.8
N#Cc1cc([N+](=O)[O-])ccc1NC(=O)CSc1n[nH]c(=O)[nH]c1=O | -12.9 | -13.4 | -0.6 | 6.9 | 0.4 | 44.9*
Cc1ccc(N2C(=O)C3ON(c4ccccc4)C(CC(C)C)C3C2=O)cc1 (stereo not given) | -36.7 | -15.6 | 1.5 | -23.1 | -0.2 | 12.9
CCC1(c2ccccc2)NC(=O)N(CC(=O)Nc2ccccc2C(=O)N2CCCCC2)C1=O (stereo not given) | -23.3 | -27.3 | 0.2 | 10.6 | 5.7 | 9.4
CCc1ccc(NC(=O)c2ccc3c(=O)n4c(nc3c2)CCCCC4)cc1 | -13.3 | 5.9 | 10.5 | 13.2 | -1.0 | 25.1
Cc1ccc(F)cc1N=Cc1c(O)c2ccccc2oc1=O | -19.5 | -4.2 | 0.4 | nt | nt | 58.2*
O=C(NCCSc1c(-c2ccccc2)[nH]c2ccccc12)c1cc2ccccc2oc1=O | -5.8 | -10.7 | 6.1 | 22.1 | 0.6 | 56.0*
